Test [1] deals with DUSP6. Nature of the test: Western blot of DUSP6 expression in 1205Lu melanoma cells. It is filed as cell-based. To be noted: 1205Lu (BRAF^V600E), 2 μM PLX4032, 0, 6, 24 h.
For test [2], the system named is DUSP6. Nature of the test: Western blot of DUSP6 expression in 293T / 293T^CIC cells. To be noted: parental 293T, 10 ng/mL FGF, various times; SCH772984 10 μM. It is filed as cell-based, human. The procedure, abridged:
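Parental and CIC-knockout 293T cells grown in high-glucose DMEM with 10% FBS and penicillin-streptomycin. Cells stimulated with 10 ng/mL FGF for various times, with or without 10 uM ERK inhibitor, then lysed. DUSP6 detected by western blot.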

A further test has as its system ERK signaling. As to the kind of experiment: Block of ERK signaling in MCF7 cells. In kind it is cell-based, human.
The next test concerns ERK1/2. Nature of the test: Western blot of activated ERK1/2 in 293T^CIC cells. The settings on record: 10 μM, 4 h. It is filed as cell-based, human. In general terms: Immunoblotting shows a protein as a band on a membrane.

For `CCCS(=O)(=O)Nc1ccc(F)c(C(=O)c2c[nH]c3ncc(-c4ccc(Cl)cc4)cc23)c1F` [PLX4032], the DUSP6 expression result in the test with DUSP6 [1] is reported as “time-dependent decrease of DUSP6 expression”.
`O=C(Nc1ccc2[nH]nc(-c3ccncc3)c2c1)[C@@H]1CCN(CC(=O)N2CCN(c3ccc(-c4ncccn4)cc3)CC2)C1` [SCH772984]: the DUSP6 expression entry in the test with DUSP6 [2] was “drop”. For the same compound, the “effectiveness to block ERK signaling” value in the test on ERK signaling was “not effective to block the ERK signaling in MCF7 cells”.
For the compound `CN1CCN(c2ccc(-c3ccncc3-c3cc(F)c(O)c(F)c3)cc2)CC1` [LJH685], the “levels of activated ERK1/2” value in the test on ERK1/2 is “did not reduce the levels of activated ERK1/2”.

(Values after publication PMC7578760 (iScience, 2020).)
